Tested on: J774.A1
Assay: Drug uptake in mouse J774A1 cells assessed as total peptide concentration at 50 uM after 5 hrs at 37 degC by HPLC analysis
Type: ADME, cell-based
Conditions: j774.a1, 5 h
Summary of the method: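 J774A.1 cells were seeded at 300,000 per well and allowed to adhere for 24 h at 37°C in 5% CO2. Medium was replaced with DMEM containing unlabeled peptide, and cells were held at 37°C or 4°C. After three washes in ice-cold PBS, cells were lysed in NP-40 buffer and debris spun out. Reverse-phase HPLC was read at 280 nm. Peaks at 17.5 and 17.75 min were integrated against a standard curve. Intracellular mM was calculated from 300,000 cells at 1 pl each, using monomer mass.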

Drug uptake: 0.9 mM
SMILES: N=C(N)NCCC[C@@H](NC(=O)[C@@H](CS)NC(=O)[C@@H](Cc1ccc(O)cc1)NC(=O)[C@@H](Cc1c[nH]c2ccccc12)NC(=O)[C@@H](CCCNC(=N)N)NC(=O)[C@H](N)Cc1c[nH]c2ccccc12)C(=O)O

— ChEMBL document CHEMBL1255440, “An antimicrobial peptide that targets DNA repair intermediates in vitro inhibits Salmonella growth within murine macrophages” (Antimicrob Agents Chemother, 2010)
